For orientation: IC50 means the concentration that inhibits the measured activity by half.

Active and inactive are the calls of the source. The calls are words filed in the database; no cut-off is given here.

Experimental findings from ChEMBL document CHEMBL4622843, “Synthesis, state-of-the-art NMR-binding and molecular modeling study of new benzimidazole core derivatives as Pin1 inhibitors: Targeting breast cancer” (Bioorg Med Chem, 2020) are described below.

The test system of data set [1] is MCF7. The experiment in a line: Cytotoxicity against human MCF7 cells assessed as reduction in cell viability after 24 hrs by MTT assay. Format: functional, cell-based. Conditions: MCF7, 24 h. A general note: Tetrazolium assays rely on reduction of a dye to a coloured formazan, in cell work by metabolically active cells.
For data set [2], the target named is Peptidyl-prolyl cis-trans isomerase NIMA-interacting 1 (Homo sapiens) (UniProt Q13526). Briefly: Binding affinity to recombinant human 15N-labelled N-terminal 6His-tagged Pin1 expressed in Escherichia coli BL21 (DE3) cells at 1:10 ratio of protein to compound by 2D 15N-1H HSQC NMR spectroscopy. In short, it runs like this:
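Pin1 and compound at a 1:10 protein:compound ratio, compound partially dissolved in 95% buffer/5% DMSO. A reference HSQC spectrum was recorded with DMSO only and compared with ligand-containing spectra.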

Data set [3] can be described thus: Solubility of the compound in 95% PBS buffer/5% DMSO. It counts as physicochemical.
In data set [4] the test system is MCF7. Briefly: Cell cycle arrest in human MCF7 cells assessed as accumulation at G2/M phase at 10 mg/ml after 24 hrs by Annexin V-FITC/propidium iodide staining based flow cytometry (reference value: 5.47%). Format: functional. On the technique in general: A flow cytometer gives signals particle by particle.
For data set [5], the system named is MCF7. The experiment in a line: Induction of apoptosis in human MCF7 cells assessed as late apoptotic cells at 10 mg/ml after 24 hrs by AnnexinV-FITC/propidium iodide staining based flow cytometry analysis (reference value: 0.19%). Format: functional.
Data set [6] concerns MCF7. Briefly: Induction of apoptosis in human MCF7 cells assessed as early apoptotic cells at 10 mg/ml after 24 hrs by AnnexinV-FITC/propidium iodide staining based flow cytometry analysis (reference value: 0.41%). It counts as functional.
For data set [7], the system named is MCF7. Briefly: Induction of apoptosis in human MCF7 cells assessed as necrotic cells at 10 mg/ml after 24 hrs by AnnexinV-FITC/propidium iodide staining based flow cytometry analysis (reference value: 0.44%). Format: functional.
In data set [8] the test system is MCF7. The experiment in a line: Cell cycle arrest in human MCF7 cells assessed as accumulation at S phase at 10 mg/ml after 24 hrs by Annexin V-FITC/propidium iodide staining based flow cytometry (reference value: 38.15%). Format: functional.
For data set [9], the system named is MCF7. The experiment in a line: Cell cycle arrest in human MCF7 cells assessed as accumulation at G0/G1 phase at 10 mg/ml after 24 hrs by Annexin V-FITC/propidium iodide staining based flow cytometry (reference value: 56.38%). It counts as functional.
The subject of data set [10] is MCF7. The experiment in a line: Cell cycle arrest in human MCF7 cells assessed as accumulation at PreG1 phase at 10 mg/ml after 24 hrs by Annexin V-FITC/propidium iodide staining based flow cytometry (reference value: 1.04%). Format: functional.

Peptidyl-prolyl cis-trans isomerase NIMA-interacting 1 (Homo sapiens), sequence (Q13526 whole entry): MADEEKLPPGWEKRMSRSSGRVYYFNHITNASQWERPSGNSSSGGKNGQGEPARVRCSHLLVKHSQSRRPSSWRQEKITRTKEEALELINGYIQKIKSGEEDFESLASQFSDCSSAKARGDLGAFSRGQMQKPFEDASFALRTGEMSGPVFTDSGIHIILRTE

Take `c1ccc2[nH]c(SCCCN3CCOCC3)nc2c1`: the IC50 in the data set with MCF7 [1] is 82.9 µM. On the same count and under the same terms, the value for `CCOc1ccccc1N1CCN(CCCSc2nc3ccccc3[nH]2)CC1` was 32.7 µM; that for `COc1ccc(N2CCN(C(=S)SCc3nc4cc(Cl)c(Cl)cc4[nH]3)CC2)cc1` was 19.9 µM.

`ClCCCSc1nc2cc(Cl)ccc2[nH]1`: the half-maximal inhibitory concentration (IC50) with MCF7 [1] was determined as 24.1 µM. On to `CCN(CC)C(=S)SCc1nc2cc(Cl)c(Cl)cc2[nH]1`, for which, in the data set with MCF7 [1], the IC50 is 12.6 µM. On the same count and under the same terms, next, `COc1ccc(N2CCN(CCCSc3nc4cc(Cl)ccc4[nH]3)CC2)cc1`: 38.5 µM. On the same count and under the same terms, next, `CN1CCN(C(=S)SCc2nc3cc(Cl)c(Cl)cc3[nH]2)CC1`: 30.5 µM; `CCOc1ccccc1N1CCN(C(=S)SCc2nc3cc(Cl)c(Cl)cc3[nH]2)CC1`: 16.2 µM. In the case of `COc1ccc(N2CCN(C(=S)SCc3nc4cc(C)c(C)cc4[nH]3)CC2)cc1`, the IC50 in the data set on MCF7 [1] is 46 µM. Take `COc1ccc(N2CCN(CCCSc3nc4ccccc4[nH]3)CC2)cc1`: in the data set with MCF7 [1], the IC50 came to 6.84 µM. In addition, the result in data set [2] was Active. Moreover, the solubility result in data set [3] was “Soluble”. For `S=C(SCc1nc2cc(Cl)c(Cl)cc2[nH]1)N1CCCCC1`, the IC50 with MCF7 [1] is 42.8 µM. `Cc1cc2nc(CSC(=S)N3CCCCC3)[nH]c2cc1C`: the IC50 in the data set with MCF7 [1] turned out to be 9.55 µM. In [2], the result was Active. In data set [3], the solubility entry was “Soluble”. Take `Clc1cccc(N2CCN(CCCSc3nc4cc(Cl)ccc4[nH]3)CC2)c1`: the IC50 in the data set with MCF7 [1] was determined as 61.4 µM. Same read-out and setting: next, `CN1CCN(CCCSc2nc3ccccc3[nH]2)CC1`: 77.9 µM. `CCOc1ccccc1N1CCN(C(=S)SCc2nc3cc(C)c(C)cc3[nH]2)CC1`: the Activity is listed as 27.86% with MCF7 [4]; 17.01% with MCF7 [5]; 7.36% with MCF7 [6]; 2.91% with MCF7 [7]; 32.42% in the data set on MCF7 [8]; 39.72% in the data set on MCF7 [9]. In addition, the Activity in the data set on MCF7 [10] is 27.28%. The IC50 in the data set on MCF7 [1] was 5.58 µM. On to `Clc1cccc(N2CCN(CCCSc3nc4ccccc4[nH]3)CC2)c1`, for which the IC50 with MCF7 [1] was 54.6 µM. On to `c1ccc2[nH]c(SCCCN3CCNCC3)nc2c1`, for which, in the data set on MCF7 [1], the IC50 came to 91.7 µM. On the same count and under the same terms, next, `CCOc1ccccc1N1CCN(CCCSc2nc3cc(Cl)ccc3[nH]2)CC1`: 27.7 µM; `CN1CCN(CCCSc2nc3cc(Cl)ccc3[nH]2)CC1`: 13.9 µM.

For the molecule `S=C(SCc1nc2cc(Cl)c(Cl)cc2[nH]1)N1CCOCC1`, in the data set with MCF7 [1], the IC50 turned out to be 5.7 µM. The result in data set [2] was Active. Further, the solubility entry in [3] was “Soluble”.
